The source made the active and inactive calls.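 How the source made its calls: active means inhibition of 30% or more at any tested concentration; inactive means the rest.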
Target: Aminopeptidase N (Plasmodium falciparum (isolate 3D7)) (UniProt O96935)
Experiment: inhibition of P. falciparum M1 alanyl aminopeptidase – biochemical, QFRET, fluorogenic H-Leu-NHMec substrate, set 3, dose response (AID 624163)
Conditions: purified rPFM1AAP, H-Leu-NHMec fluorogenic substrate cleavage
Procedure, shortened: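 Material: purified recombinant Plasmodium falciparum M1 alanyl aminopeptidase (rPfM1AAP). Amount: enzyme 5 µg/mL. Reagent: fluorogenic substrate H-Leu-NHMec at 0.1 mM final. Compound dosing: ten twofold doses, 0.2–100 µM. Incubation: 90 min reaction, room temperature. Measured by: fluorescence of released NHMec, excitation 370 nm, emission 460 nm.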

Sequence of Aminopeptidase N (Plasmodium falciparum (isolate 3D7)) (O96935 whole entry, looked up): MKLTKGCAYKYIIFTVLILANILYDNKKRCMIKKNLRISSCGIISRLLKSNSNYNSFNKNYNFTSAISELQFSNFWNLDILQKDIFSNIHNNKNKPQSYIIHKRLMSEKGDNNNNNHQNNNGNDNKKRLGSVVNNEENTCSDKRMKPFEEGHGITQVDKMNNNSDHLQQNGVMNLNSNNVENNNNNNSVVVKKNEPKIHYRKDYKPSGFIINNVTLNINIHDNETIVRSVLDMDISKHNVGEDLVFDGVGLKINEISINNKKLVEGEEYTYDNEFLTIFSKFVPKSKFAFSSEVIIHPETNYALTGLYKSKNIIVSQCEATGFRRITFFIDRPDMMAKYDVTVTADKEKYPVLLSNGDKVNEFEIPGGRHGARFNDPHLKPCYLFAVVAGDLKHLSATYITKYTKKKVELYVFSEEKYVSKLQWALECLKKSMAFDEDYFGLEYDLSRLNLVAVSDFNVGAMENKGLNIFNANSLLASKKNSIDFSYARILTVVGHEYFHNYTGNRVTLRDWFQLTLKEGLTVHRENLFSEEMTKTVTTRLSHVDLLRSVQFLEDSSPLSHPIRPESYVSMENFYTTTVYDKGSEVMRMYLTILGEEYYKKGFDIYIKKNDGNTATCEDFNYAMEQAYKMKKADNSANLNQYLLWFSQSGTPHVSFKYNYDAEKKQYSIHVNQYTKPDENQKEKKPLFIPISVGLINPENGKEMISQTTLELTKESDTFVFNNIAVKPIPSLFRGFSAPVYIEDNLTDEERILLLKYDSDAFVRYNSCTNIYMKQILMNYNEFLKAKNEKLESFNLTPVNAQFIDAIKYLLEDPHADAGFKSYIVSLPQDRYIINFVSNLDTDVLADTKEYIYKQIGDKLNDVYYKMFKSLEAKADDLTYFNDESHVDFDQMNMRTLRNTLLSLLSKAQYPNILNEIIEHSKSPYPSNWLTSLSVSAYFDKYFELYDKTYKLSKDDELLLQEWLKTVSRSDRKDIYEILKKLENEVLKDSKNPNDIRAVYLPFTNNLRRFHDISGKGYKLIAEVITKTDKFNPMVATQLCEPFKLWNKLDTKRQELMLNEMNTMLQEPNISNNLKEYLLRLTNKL

Which IC50 does the source give for `O=C(NCc1ccccc1F)C1CCN(S(=O)(=O)c2ccc(Br)s2)CC1` here?
The IC50 was 2.53 µM.

For `O=C(NCc1ccccc1F)C1CCN(S(=O)(=O)c2ccc(Br)cc2)CC1`, which IC50 is on record?
Its IC50 is 12.7 µM.

For `O=C(NCc1ccc(F)cc1)C1CCN(S(=O)(=O)c2sccc2Br)CC1`, which IC50 is on record?
The IC50 was 69.2 µM.

With `O=C(NCc1ccc2c(c1)OCO2)C1CCN(S(=O)(=O)c2ccc(Br)s2)CC1` as the molecule, how does the IC50 read?
Its IC50 is 1.22 µM.

For `O=C(NCc1ccc(F)cc1)C1CCN(S(=O)(=O)c2ccc(Cl)s2)CC1`, which IC50 is on record?
The IC50 was 6.48 µM.

With `O=C(NCc1ccc2c(c1)OCO2)C1CCN(S(=O)(=O)c2ccc(Br)cc2)CC1` as the molecule, how does the IC50 read?
The IC50 was 7.44 µM.

Which IC50 does the source give for `O=C(NCc1ccccc1F)C1CCN(S(=O)(=O)c2sccc2Br)CC1` here?
Its IC50 is 33.7 µM.

How did the IC50 turn out when `O=C(NCc1cccc(F)c1)C1CCN(S(=O)(=O)c2ccc(Br)cc2)CC1` was run?
The IC50 was 11.2 µM.

For `O=C(NCc1ccc2c(c1)OCO2)C1CCN(S(=O)(=O)c2sccc2Br)CC1`, which IC50 is on record?
The IC50 was 34.3 µM.

With `O=C(NCc1ccc(F)cc1)C1CCN(S(=O)(=O)c2ccc(Br)cc2)CC1` as the molecule, how does the IC50 read?
Its IC50 is 28 µM.

Which IC50 does the source give for `O=C(NCc1cccc(F)c1)C1CCN(S(=O)(=O)c2sccc2Br)CC1` here?
The IC50 was 29.8 µM.

With `O=C(NCc1ccc(F)cc1)C1CCN(S(=O)(=O)c2ccc(Br)s2)CC1` as the molecule, how does the IC50 read?
The IC50 was 3.95 µM.

For `O=C(NCc1ccccc1F)C1CCN(S(=O)(=O)c2ccc(Cl)s2)CC1`, which IC50 is on record?
The IC50 was 3.97 µM.

`O=C(NCc1cccc(F)c1)C1CCN(S(=O)(=O)c2ccc(Br)s2)CC1` was tested. Which IC50 did it give?
The IC50 was 2.18 µM.

With `O=C(NCc1cccc(F)c1)C1CCN(S(=O)(=O)c2ccc(Cl)s2)CC1` as the molecule, how does the IC50 read?
Its IC50 is 3.98 µM.

For `O=C(NCc1ccc2c(c1)OCO2)C1CCN(S(=O)(=O)c2ccc(Cl)s2)CC1`, which IC50 is on record?
Its IC50 is 2.83 µM.

Same assay, conditions: purified rPFM1AAP, H-Leu-NHMec fluorogenic substrate cleavage; at 100 µM (top of the series)

How did the inhibition turn out when `O=C(Nc1ccc2c(c1)OCO2)C1CCN(S(=O)(=O)c2cc(Br)c(Br)s2)CC1` was run?
Its inhibition is “inactive”.

Which inhibition does the source give for `O=C(NCCc1ccc2c(c1)OCO2)C1CCN(S(=O)(=O)c2cc(Br)c(Br)s2)CC1` here?
Its inhibition is “inactive”.

For `O=C(NCc1ccc(F)cc1)C1CCN(S(=O)(=O)c2cc(Br)c(Br)s2)CC1`, which inhibition is on record?
The inhibition was “inactive”.

How did the inhibition turn out when `O=C(Nc1ccc2c(c1)OCO2)C1CCN(S(=O)(=O)c2ccc(Br)s2)CC1` was run?
Its inhibition is “inactive”.

Which inhibition does the source give for `O=C(NCCc1ccc2c(c1)OCO2)C1CCN(S(=O)(=O)c2ccc(Cl)s2)CC1` here?
Its inhibition is “inactive”.

For `O=C(NCc1ccccc1F)C1CCN(S(=O)(=O)c2cc(Br)c(Br)s2)CC1`, which inhibition is on record?
The inhibition was “inactive”.

Which inhibition does the source give for `O=C(NCCc1ccc2c(c1)OCO2)C1CCN(S(=O)(=O)c2sccc2Br)CC1` here?
The inhibition was “inactive”.

With `O=C(NCCc1ccc2c(c1)OCO2)C1CCN(S(=O)(=O)c2ccc(Br)s2)CC1` as the molecule, how does the inhibition read?
The inhibition was “inactive”.

How did the inhibition turn out when `O=C(Nc1ccc2c(c1)OCO2)C1CCN(S(=O)(=O)c2ccc(Br)cc2)CC1` was run?
The inhibition was “inactive”.

With `O=C(NCc1cccc(F)c1)C1CCN(S(=O)(=O)c2cc(Br)c(Br)s2)CC1` as the molecule, how does the inhibition read?
The inhibition was “inactive”.

`O=C(Nc1ccc2c(c1)OCO2)C1CCN(S(=O)(=O)c2ccc(Cl)s2)CC1` was tested. Which inhibition did it give?
The inhibition was “inactive”.

Which inhibition does the source give for `O=C(NCc1ccc2c(c1)OCO2)C1CCN(S(=O)(=O)c2cc(Br)c(Br)s2)CC1` here?
Its inhibition is “inactive”.

Which inhibition does the source give for `O=C(Nc1ccc2c(c1)OCO2)C1CCN(S(=O)(=O)c2sccc2Br)CC1` here?
Its inhibition is “inactive”.

`O=C(NCCc1ccc2c(c1)OCO2)C1CCN(S(=O)(=O)c2ccc(Br)cc2)CC1` was tested. Which inhibition did it give?
The inhibition was “inactive”.
